Assay results: ChEMBL document CHEMBL4011617, “Ugi Reaction-Derived α-Acyl Aminocarboxamides Bind to Phosphatidylinositol 3-Kinase-Related Kinases, Inhibit HSF1-Dependent Heat Shock Response, and Induce Apoptosis in Multiple Myeloma Cells” (J Med Chem, 2017)
Calls of active or inactive are those of the source.

Columns and labels:
Assay type in all cases: cell-based
[1] = molecular target: Serine/threonine-protein kinase ATR (Homo sapiens) (UniProt Q13535); assay: Binding affinity to ATR protein in human INA-6 cells after 3 hrs by Western blot method
Procedure, shortened: (§1)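 INA-6 lysate was incubated with compound-coupled streptavidin beads or with beads only as the control. Captured-protein eluates were Western blotted with specific antibodies against DNA-PK, ATM, ATR or mTOR. H2AX staining or Ponceau S served as loading controls.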

[2] = molecular target: MICOS complex subunit MIC19 (Homo sapiens) (UniProt Q9NX63); assay: Binding affinity to MICOS complex subunit MIC19 in human INA-6 cells after 3 hrs by nanoLC-MS/MS method
Procedure, shortened: (§2)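 The biotinylated inhibitor was loaded on streptavidin beads, with empty beads as the control. Eluates were trypsin-digested and run by nanoLC-MS/MS. Inhibitor/control ratios came from label-free quantification, taken as medians of five biological replicates. Enrichment was called at Benjamini-Hochberg-adjusted limma p < 0.02.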

[3] = molecular target: Serine/threonine-protein phosphatase 6 regulatory subunit 2 (Homo sapiens) (UniProt O75170); assay: Binding affinity to PP6R2 protein in human INA-6 cells after 3 hrs by nanoLC-MS/MS method; procedure, shortened: as §2
[4] = molecular target: Conserved oligomeric Golgi complex subunit 1 (Homo sapiens) (UniProt Q8WTW3); assay: Binding affinity to COG1 in human INA-6 cells after 3 hrs by nanoLC-MS/MS method; procedure, shortened: as §2
[5] = molecular target: Serine/threonine-protein phosphatase 6 regulatory subunit 3 (Homo sapiens) (UniProt Q5H9R7); assay: Binding affinity to serine/threonine-protein phosphatase 6 regulatory subunit 3 in human INA-6 cells after 3 hrs by nanoLC-MS/MS method; procedure, shortened: as §2
[6] = molecular target: Serine/threonine-protein phosphatase 6 catalytic subunit (Homo sapiens) (UniProt O00743); assay: Binding affinity to serine/threonine-protein phosphatase 6 catalytic subunit in human INA-6 cells after 3 hrs by nanoLC-MS/MS method; procedure, shortened: as §2
[7] = molecular target: CCR4-NOT transcription complex subunit 6-like (Homo sapiens) (UniProt Q96LI5); assay: Binding affinity to CCR4-NOT transcription complex subunit 6-like in human INA-6 cells after 3 hrs by nanoLC-MS/MS method; procedure, shortened: as §2
[8] = molecular target: Serine-protein kinase ATM (Homo sapiens) (UniProt Q13315); assay: Binding affinity to ATM protein in human INA-6 cells after 3 hrs by Western blot method; procedure, shortened: as §1
[9] = molecular target: Exportin-T (Homo sapiens) (UniProt O43592); assay: Binding affinity to XPOT protein in human INA-6 cells after 3 hrs by nanoLC-MS/MS method; procedure, shortened: as §2
[10] = molecular target: Conserved oligomeric Golgi complex subunit 8 (Homo sapiens) (UniProt Q96MW5); assay: Binding affinity to COG8 in human INA-6 cells after 3 hrs by nanoLC-MS/MS method; procedure, shortened: as §2
Chain of Conserved oligomeric Golgi complex subunit 8 (Homo sapiens) (Q96MW5 whole entry, one chain of several): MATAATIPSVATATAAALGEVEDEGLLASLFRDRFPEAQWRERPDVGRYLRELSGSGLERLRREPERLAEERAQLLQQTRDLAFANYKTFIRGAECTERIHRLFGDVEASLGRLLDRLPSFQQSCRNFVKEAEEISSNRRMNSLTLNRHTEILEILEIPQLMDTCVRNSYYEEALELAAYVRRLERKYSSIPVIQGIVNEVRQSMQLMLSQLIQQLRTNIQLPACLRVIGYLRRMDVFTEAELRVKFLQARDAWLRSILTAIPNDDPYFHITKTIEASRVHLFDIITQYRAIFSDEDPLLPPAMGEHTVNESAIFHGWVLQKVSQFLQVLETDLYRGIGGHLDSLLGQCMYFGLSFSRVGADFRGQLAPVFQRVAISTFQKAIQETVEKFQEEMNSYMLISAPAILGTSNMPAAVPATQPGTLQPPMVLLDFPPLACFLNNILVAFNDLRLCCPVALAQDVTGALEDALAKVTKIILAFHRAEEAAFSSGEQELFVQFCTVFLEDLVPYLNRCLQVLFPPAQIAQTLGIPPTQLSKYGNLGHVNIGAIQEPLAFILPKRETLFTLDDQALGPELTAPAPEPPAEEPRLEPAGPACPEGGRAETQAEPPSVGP

[11] = molecular target: CCR4-NOT transcription complex subunit 9 (Homo sapiens) (UniProt Q92600); assay: Binding affinity to RCD1 protein in human INA-6 cells after 3 hrs by nanoLC-MS/MS method; procedure, shortened: as §2
[12] = molecular target: Serine/threonine-protein kinase mTOR (Homo sapiens) (UniProt P42345); assay: Binding affinity to mTOR protein in human INA-6 cells after 3 hrs by Western blot method; procedure, shortened: as §1
[13] = molecular target: Conserved oligomeric Golgi complex subunit 4 (Homo sapiens) (UniProt Q9H9E3); assay: Binding affinity to COG4 in human INA-6 cells after 3 hrs by nanoLC-MS/MS method; procedure, shortened: as §2
[14] = molecular target: DNA-dependent protein kinase catalytic subunit (Homo sapiens) (UniProt P78527); assay: Binding affinity to PRKDC protein in human INA-6 cells after 3 hrs by Western blot method; procedure, shortened: as §1
Chain of DNA-dependent protein kinase catalytic subunit (Homo sapiens) (P78527 whole entry): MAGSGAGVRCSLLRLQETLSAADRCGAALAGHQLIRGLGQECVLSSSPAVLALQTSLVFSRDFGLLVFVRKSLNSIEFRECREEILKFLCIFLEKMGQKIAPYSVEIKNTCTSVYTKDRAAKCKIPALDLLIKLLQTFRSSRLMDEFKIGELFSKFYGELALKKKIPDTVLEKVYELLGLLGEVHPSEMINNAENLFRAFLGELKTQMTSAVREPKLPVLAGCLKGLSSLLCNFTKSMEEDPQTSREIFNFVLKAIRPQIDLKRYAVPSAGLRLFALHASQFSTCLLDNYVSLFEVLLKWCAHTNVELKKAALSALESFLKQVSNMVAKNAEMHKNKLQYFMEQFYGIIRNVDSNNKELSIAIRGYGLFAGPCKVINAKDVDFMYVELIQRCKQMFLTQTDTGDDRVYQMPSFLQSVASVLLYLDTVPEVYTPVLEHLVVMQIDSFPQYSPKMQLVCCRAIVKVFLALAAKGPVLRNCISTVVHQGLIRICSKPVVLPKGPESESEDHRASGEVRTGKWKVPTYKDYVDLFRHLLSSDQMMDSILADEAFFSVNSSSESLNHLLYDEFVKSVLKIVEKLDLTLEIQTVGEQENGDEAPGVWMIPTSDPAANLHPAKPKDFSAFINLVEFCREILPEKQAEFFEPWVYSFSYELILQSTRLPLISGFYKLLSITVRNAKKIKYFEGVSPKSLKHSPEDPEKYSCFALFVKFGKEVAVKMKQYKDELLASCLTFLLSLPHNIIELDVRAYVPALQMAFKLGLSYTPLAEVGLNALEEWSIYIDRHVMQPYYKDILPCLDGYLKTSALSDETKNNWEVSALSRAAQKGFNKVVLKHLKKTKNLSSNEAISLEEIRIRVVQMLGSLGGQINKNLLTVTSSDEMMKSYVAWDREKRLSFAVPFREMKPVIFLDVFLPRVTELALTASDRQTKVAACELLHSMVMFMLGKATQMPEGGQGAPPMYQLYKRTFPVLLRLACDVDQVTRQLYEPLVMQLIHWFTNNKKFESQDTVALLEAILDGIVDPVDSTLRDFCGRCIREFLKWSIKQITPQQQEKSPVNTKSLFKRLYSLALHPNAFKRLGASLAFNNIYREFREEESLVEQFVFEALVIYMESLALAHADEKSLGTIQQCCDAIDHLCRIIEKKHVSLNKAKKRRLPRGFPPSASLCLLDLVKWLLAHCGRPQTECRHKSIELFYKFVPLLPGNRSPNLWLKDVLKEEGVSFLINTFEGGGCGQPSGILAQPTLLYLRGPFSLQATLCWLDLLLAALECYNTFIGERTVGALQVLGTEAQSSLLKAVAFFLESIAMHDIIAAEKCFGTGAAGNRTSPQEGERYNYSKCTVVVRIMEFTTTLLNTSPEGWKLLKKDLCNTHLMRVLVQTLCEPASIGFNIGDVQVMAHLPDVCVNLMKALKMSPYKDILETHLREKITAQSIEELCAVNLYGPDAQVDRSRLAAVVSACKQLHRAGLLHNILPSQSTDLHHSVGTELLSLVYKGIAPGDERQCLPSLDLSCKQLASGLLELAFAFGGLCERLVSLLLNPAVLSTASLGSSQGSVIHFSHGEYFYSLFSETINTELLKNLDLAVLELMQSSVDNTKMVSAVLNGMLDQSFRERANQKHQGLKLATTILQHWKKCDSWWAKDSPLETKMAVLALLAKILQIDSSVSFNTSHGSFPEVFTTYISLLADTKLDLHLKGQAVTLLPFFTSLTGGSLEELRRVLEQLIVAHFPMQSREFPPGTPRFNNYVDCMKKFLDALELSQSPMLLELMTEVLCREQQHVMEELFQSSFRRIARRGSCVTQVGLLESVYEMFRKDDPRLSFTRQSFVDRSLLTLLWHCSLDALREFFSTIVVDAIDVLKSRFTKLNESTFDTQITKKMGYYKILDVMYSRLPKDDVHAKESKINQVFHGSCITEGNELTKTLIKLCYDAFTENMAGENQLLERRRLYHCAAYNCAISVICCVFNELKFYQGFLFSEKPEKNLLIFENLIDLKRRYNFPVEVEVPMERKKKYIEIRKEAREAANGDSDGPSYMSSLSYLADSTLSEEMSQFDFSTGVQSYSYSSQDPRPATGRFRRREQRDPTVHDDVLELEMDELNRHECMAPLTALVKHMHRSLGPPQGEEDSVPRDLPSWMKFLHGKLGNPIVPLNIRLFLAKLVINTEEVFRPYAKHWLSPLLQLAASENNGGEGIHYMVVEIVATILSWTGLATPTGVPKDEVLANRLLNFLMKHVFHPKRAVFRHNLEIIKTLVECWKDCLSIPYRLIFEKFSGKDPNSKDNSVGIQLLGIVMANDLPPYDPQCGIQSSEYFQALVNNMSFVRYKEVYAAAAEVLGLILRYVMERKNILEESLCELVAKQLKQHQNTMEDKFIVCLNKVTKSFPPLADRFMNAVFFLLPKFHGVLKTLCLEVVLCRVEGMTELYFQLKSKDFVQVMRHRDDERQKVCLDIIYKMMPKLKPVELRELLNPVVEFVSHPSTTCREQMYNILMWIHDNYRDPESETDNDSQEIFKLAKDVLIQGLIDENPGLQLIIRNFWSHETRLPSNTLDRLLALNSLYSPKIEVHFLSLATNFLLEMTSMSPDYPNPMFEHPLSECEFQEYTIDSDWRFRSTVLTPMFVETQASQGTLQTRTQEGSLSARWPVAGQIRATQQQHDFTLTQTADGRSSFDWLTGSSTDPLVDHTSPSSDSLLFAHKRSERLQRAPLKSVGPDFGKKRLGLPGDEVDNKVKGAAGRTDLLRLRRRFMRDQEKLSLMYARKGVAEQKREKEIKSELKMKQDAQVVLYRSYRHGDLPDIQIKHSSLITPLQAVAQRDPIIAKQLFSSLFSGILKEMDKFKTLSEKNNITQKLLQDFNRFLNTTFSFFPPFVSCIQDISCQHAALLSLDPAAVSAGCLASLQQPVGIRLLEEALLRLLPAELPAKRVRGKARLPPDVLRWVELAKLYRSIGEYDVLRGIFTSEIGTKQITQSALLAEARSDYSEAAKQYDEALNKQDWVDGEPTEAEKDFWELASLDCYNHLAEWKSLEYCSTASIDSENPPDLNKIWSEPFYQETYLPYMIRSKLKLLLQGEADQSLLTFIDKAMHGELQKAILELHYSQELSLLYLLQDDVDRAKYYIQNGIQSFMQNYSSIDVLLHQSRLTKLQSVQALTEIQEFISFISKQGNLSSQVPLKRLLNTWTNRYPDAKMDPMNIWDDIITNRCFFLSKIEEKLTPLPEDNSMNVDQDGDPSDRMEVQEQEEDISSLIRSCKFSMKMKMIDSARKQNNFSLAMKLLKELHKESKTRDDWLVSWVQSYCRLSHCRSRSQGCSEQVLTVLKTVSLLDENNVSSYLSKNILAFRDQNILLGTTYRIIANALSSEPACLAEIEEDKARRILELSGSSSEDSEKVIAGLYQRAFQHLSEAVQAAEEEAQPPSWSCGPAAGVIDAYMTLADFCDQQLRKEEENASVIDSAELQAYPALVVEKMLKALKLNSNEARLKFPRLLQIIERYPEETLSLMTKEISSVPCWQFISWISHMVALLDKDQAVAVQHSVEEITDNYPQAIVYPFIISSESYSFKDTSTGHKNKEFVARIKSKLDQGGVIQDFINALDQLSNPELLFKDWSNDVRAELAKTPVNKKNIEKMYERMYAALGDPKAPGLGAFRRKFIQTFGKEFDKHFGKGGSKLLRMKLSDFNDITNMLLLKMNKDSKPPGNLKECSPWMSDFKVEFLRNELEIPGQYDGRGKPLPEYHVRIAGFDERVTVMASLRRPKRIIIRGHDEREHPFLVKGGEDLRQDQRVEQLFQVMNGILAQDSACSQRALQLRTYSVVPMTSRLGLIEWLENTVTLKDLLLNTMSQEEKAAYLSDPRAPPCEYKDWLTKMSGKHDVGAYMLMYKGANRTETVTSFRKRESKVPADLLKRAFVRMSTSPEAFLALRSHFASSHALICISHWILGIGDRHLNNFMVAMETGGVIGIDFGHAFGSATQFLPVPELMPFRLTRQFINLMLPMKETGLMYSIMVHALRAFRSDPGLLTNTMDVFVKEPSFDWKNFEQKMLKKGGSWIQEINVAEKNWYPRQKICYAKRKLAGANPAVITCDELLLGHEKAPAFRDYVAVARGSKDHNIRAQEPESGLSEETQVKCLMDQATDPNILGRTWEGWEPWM

[15] = molecular target: CCR4-NOT transcription complex subunit 4 (Homo sapiens) (UniProt O95628); assay: Binding affinity to CCR4-NOT transcription complex subunit 4 in human INA-6 cells after 3 hrs by nanoLC-MS/MS method; procedure, shortened: as §2
[16] = molecular target: Serine/threonine-protein kinase mTOR (Homo sapiens) (UniProt P42345); assay: Binding affinity to mTOR protein in human INA-6 cells after 3 hrs by nanoLC-MS/MS method; procedure, shortened: as §2
[17] = molecular target: Brefeldin A-inhibited guanine nucleotide-exchange protein 2 (Homo sapiens) (UniProt Q9Y6D5); assay: Binding affinity to BIG2 protein in human INA-6 cells after 3 hrs by nanoLC-MS/MS method; procedure, shortened: as §2
[18] = molecular target: Serine/threonine-protein phosphatase 6 regulatory ankyrin repeat subunit A (Homo sapiens) (UniProt O15084); assay: Binding affinity to serine/threonine-protein phosphatase 6 regulatory ankyrin repeat subunit A in human INA-6 cells after 3 hrs by nanoLC-MS/MS method; procedure, shortened: as §2
[19] = molecular target: Mitogen-activated protein kinase kinase kinase 5 (Homo sapiens) (UniProt Q99683); assay: Binding affinity to MAP3K5 in human INA-6 cells after 3 hrs by nanoLC-MS/MS method; procedure, shortened: as §2
[20] = molecular target: CCR4-NOT transcription complex subunit 7 (Homo sapiens) (UniProt Q9UIV1); assay: Binding affinity to CCR4-NOT transcription complex subunit 7 in human INA-6 cells after 3 hrs by nanoLC-MS/MS method; procedure, shortened: as §2
Chain of CCR4-NOT transcription complex subunit 7 (Homo sapiens) (Q9UIV1 whole entry, one chain of several): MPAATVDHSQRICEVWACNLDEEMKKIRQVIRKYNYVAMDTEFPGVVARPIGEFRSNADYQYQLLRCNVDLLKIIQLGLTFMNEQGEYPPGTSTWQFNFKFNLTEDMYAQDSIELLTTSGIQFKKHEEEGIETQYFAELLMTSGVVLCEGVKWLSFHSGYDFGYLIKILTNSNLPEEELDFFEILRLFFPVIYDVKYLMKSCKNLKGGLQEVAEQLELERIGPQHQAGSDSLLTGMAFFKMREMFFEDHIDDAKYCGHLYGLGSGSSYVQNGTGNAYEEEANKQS

[21] = molecular target: DNA-dependent protein kinase catalytic subunit (Homo sapiens) (UniProt P78527); assay: Binding affinity to PRKDC protein in human INA-6 cells after 3 hrs by nanoLC-MS/MS method; procedure, shortened: as §2
[22] = molecular target: MICOS complex subunit MIC60 (Homo sapiens) (UniProt Q16891); assay: Binding affinity to MICOS complex subunit MIC60 in human INA-6 cells after 3 hrs by nanoLC-MS/MS method; procedure, shortened: as §2

Measured: Activity

O=C(CCCC[C@@H]1SC[C@@H]2NC(=O)N[C@@H]21)NCCOCCOCCNCCOc1ccc(C(C(=O)NCc2ccccc2)N(C(=O)CCc2ccc(O)cc2)C2CC2)cc1 (mixture of isomers)
active: all assays above

O=C(CCCC[C@@H]1SC[C@@H]2NC(=O)N[C@@H]21)NCCOCCOCCNCCOc1ccc(C(C(=O)NCc2ccccc2)N(C(=O)CCc2ccccc2)C2CC2)cc1 (mixture of isomers)
not listed: [1] | [8] | [12] | [14]
active: all other assays above
